The species entered for assay [1] is Canis familiaris. In words: In vitro electrophysiological evaluation in canine cardiac Purkinje fibres reported as % change for action potential duration at a concentration of 10 uM. Type of assay: functional, Canis lupus familiaris, Purkinje fiber. In a few lines: (§1)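 Canine cardiac Purkinje fibres, intracellular microelectrode recording, paced at a basic cycle length of 1 s. APD95 and Vmax read simultaneously. Compound: 10 mM stock in deionized water, diluted into Tyrode's solution, tested over the stated concentration range. Each fibre used once as its own control. Result is % change from control, given at 10 µM or as the maximum with its concentration. M = <10% decrease or an increase in Vmax.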

Assay [2] is filed under the species Canis familiaris. In words: In vitro electrophysiological evaluation in canine cardiac Purkinje fibres reported as % change for action potential duration at 10 uM at 0.1-100 uM concentration range. The class given is functional, Canis lupus familiaris, Purkinje fiber. In a few lines: as §1
The species named for assay [3] is Canis familiaris. In words: In vitro electrophysiological evaluation in canine cardiac ventricular muscle reported as maximum % change for functional refractory period (FRP); concentration at which it occurred is 10 uM. More on the design: species or system Canis lupus familiaris, Muscle tissue. In a few lines:
(§2)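 Canine right ventricle and papillary muscle strips in oxygenated Tyrode's solution, fitted with stimulating and recording electrodes. The extra-stimulus conduction-interval method was adapted for in vitro use. FRP and CT were read from a conduction-interval curve before and after various compound concentrations, and expressed as percent change from control. Compounds were taken from 10 mM deionized-water stock into Tyrode's. Each strip was used once as its own control.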

The species named for assay [4] is Canis familiaris. In words: In vitro electrophysiological evaluation in canine cardiac ventricular muscle reported as % change for the functional refractory period (FRP) at 10 uM. More on the design: species or system Canis lupus familiaris, Muscle tissue. In a few lines: as §2
The species entered for assay [5] is Canis familiaris. Description: In vitro electrophysiological evaluation in canine cardiac ventricular muscle reported as % change for conduction time(CT) at 10 uM; Minimal (<10% decrease or increase in Vmax). The class given is functional, Canis lupus familiaris, Muscle tissue. In short, it runs like this:
as §2

The species entered for assay [6] is Canis familiaris. In words: In vitro electrophysiological evaluation in canine cardiac Purkinje fibres reported as percent change Vmax at 10 uM at concentration range of 0.1-100 uM; Minimal (<10% decrease or increase in Vmax). The settings on record: Canis lupus familiaris, Purkinje fiber. The class given is functional, organism-based. In a few lines: as §1
Assay [7] is filed under the species Canis familiaris. In words: In vitro electrophysiological evaluation in canine cardiac ventricular muscle reported as maximum % change for conduction time(CT); Minimal (<10% decrease or increase in […]). The class given is functional, Canis lupus familiaris, Muscle tissue. In a few lines:
as §2

Assay [8] is filed under the species Canis familiaris. Description: In vitro electrophysiological activity in canine cardiac occurred is 100 uM. The class given is functional, Canis lupus familiaris, Heart.
The species named for assay [9] is Canis familiaris. In words: In vitro electrophysiological evaluation in canine cardiac Purkinje fibres reported as maximum percent change Vmax concentration range of 0.1-100 uM; Minimal (<10% decrease or increase in Vmax). Conditions: Canis lupus familiaris; Purkinje fiber. Type of assay: functional. In a few lines:
as §1

For assay [10], the species on record is Canis familiaris. Description: (§3) In vitro electrophysiological activity in canine cardiac occurred is 100 uM. Type of assay: functional, Canis lupus familiaris, Heart.
For assay [11], the species on record is Canis familiaris. Description: In vitro electrophysiological evaluation in canine cardiac Purkinje fibres reported as percent change Vmax at 10 uM at concentration range of 1-100 uM. The class given is functional. Conditions: Canis lupus familiaris, Purkinje fiber. In short, it runs like this: as §1
Assay [12] is filed under the species Canis familiaris. The assay is described as §3. Type of assay: functional, Canis lupus familiaris, Heart. The source holds these as a separate data set.
The species named for assay [13] is Canis familiaris. Description: In vitro electrophysiological evaluation in canine cardiac occurred is 100 uM. The class given is functional. Conditions: Canis lupus familiaris; Heart.
The species named for assay [14] is Canis familiaris. In words: In vitro electrophysiological evaluation in canine cardiac ventricular muscle reported as maximum % change for functional refractory period (FRP) at 0.1-100 uM concentration range; concentration at which it occurred is 10 uM. More on the design: species or system Canis lupus familiaris, Muscle tissue. In short, it runs like this:
as §2

The species named for assay [15] is Canis familiaris. In words: In vitro electrophysiological evaluation in canine cardiac Purkinje fibres reported as % change for action potential duration at 10 uM at 1-100 uM concentration range. Type of assay: functional, Canis lupus familiaris, Purkinje fiber. In short, it runs like this:
as §1

Assay [16] is filed under the species Canis familiaris. Description: In vitro electrophysiological evaluation in canine cardiac Purkinje fibres reported as percent change Vmax at 10 uM at concentration range of 0.1-100 uM; Minimal (<10% decrease or increase in V max). The class given is functional, organism-based. The settings on record: Canis lupus familiaris, Purkinje fiber. In short, it runs like this:
as §1

The species entered for assay [17] is Canis familiaris. Description: In vitro electrophysiological evaluation in canine cardiac ventricular muscle reported as maximum % change for conduction time(CT) at 0.1-100 uM concentration range; concentration at which it occurred is 100 uM. The class given is functional, Canis lupus familiaris, Muscle tissue.
The species entered for assay [18] is Canis familiaris. Description: In vitro electrophysiological evaluation in canine cardiac ventricular muscle reported as % change for the functional refractory period (FRP) at 10 uM at concentration range of 0.1-100 uM. More on the design: species or system Canis lupus familiaris, Muscle tissue. In a few lines: as §2
Assay [19] is filed under the species Canis familiaris. In words: In vitro electrophysiological evaluation in canine cardiac Purkinje fibres reported as maximum percent change Vmax concentration range of 0.1-100 uM; Minimal (<10% decrease or increase in V max). Type of assay: functional. The settings on record: Canis lupus familiaris; Purkinje fiber. In short, it runs like this:
as §1

Several values for one entry are separate records, joined by “and”; a condition that tells them apart may be missing. Equal entries are not always repeated.

For `Cl.O=C1C2CCN(CC2)C1CCCc1ccccc1` (stereo not given), the APD95 was -6% in assay [1]; 1% in [2]; -38% and -35% in assay [8]. In addition, the FRP in assay [3] and in assay [4] was 5% in each case. Further, the CT in assay [5] and in [7] was below 10% throughout. In addition, the Vmax in [6] and in assay [9] was below 10% each time.

Regarding `Cl.O=C(CCC1C(=O)C2CCN1CC2)c1ccccc1` (stereo not given), the APD95 is -14% in assay [10], -3% in [1], -16% in assay [12] and -1% in [15]. Further, the Vmax in assay [11] was -36%; in assay [13], -52%; in assay [16] it was below 10%; in [19], below 10%. Besides, the FRP in [14] and in assay [18] was 12% throughout. In [17], this molecule gave a CT of 17%.
